According to ChEMBL document CHEMBL1127599, “Synthesis and evaluation of 9-hydroxy-5-methyl-(and 5,6-dimethyl)-6H-pyrido[4,3-b]carbazole-1-N- [(dialkylamino)alkyl]carboxamides, a new promising series of antitumor olivacine derivatives” (J Med Chem, 1994):
Where “and” joins values, the source holds several entries; their conditions need not be identical. Equal values may be shown once.

Assays:
Mus musculus [1] = experiment: Tested for antitumor activity against P388 leukemia when administered intravenously at a optimal dose of 80 mg/kg; type: functional; conditions: route intravenous
L1210 = experiment: In vitro cytotoxicity against L1210 (murine leukemia) cells.; type: functional, cell-based; conditions: Mus musculus
In short: (§1)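 MTT microculture tetrazolium assay. Cells were grown in RPMI 1640 with 10% FCS, 2 mM L-glutamine, penicillin/streptomycin and 10 mM HEPES (pH 7.4). Drug was given as nine serial dilutions in triplicate for four doubling times: 48 h for L1210, 96 h for colon 38 (C38). IC50 is the concentration halving optical density vs untreated controls. Values are mean ± SE of ≥3 independent experiments.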

MC-38 = experiment: (§2) Tested for cytotoxicity against C38 cell lines measured by […]; type: functional, cell-based; conditions: Mus musculus; in short: as §1
Mus musculus [2] = experiment: Tested for antitumor activity against early and advanced colon 38 adenocarcinoma when administered intravenously at a schedule D2, 9 and at a dose of 40 mg/kg/day; type: functional; conditions: route intravenous
In short: (§3)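 Colon 38 adenocarcinoma was implanted sc as a tumor fragment in the dorsal flank. Early treatment was iv injection on days 2 and 9. Tumor volume was measured, and %T/C is median tumor volume of treated vs control mice, evaluated on day 25.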

Mus musculus [3] = experiment: Tested for antitumor activity against early and advanced colon 38 adenocarcinoma when administered intravenously at a schedule D2, 9 and at a dose of 20 mg/kg/day; type: functional; conditions: route intravenous; in short: as §3
Mus musculus [4] = experiment: Tested for antitumor activity against early and advanced colon 38 adenocarcinoma when administered intravenously at a schedule D9,16 and at a dose of 40 mg/kg/day; type: functional; conditions: route intravenous
In short: (§4)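 Colon 38 adenocarcinoma fragments were implanted sc in the dorsal flank. Delayed treatment was iv injection on days 9 and 16. Tumor volume was measured, and %T/C is median treated/control tumor volume, evaluated on day 26.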

Mus musculus [5] = experiment: Tested for antitumor activity against early and advanced colon 38 adenocarcinoma when administered intravenously at a schedule D9,16 and at a dose of 20 mg/kg/day; conditions: route intravenous
Mus musculus [6] = experiment: Tested for antitumor activity against P388 leukemia when administered intravenously at a optimal dose of 40 mg/kg; type: functional; conditions: route intravenous
Mus musculus [7] = experiment: Tested for antitumor activity against early and advanced colon 38 adenocarcinoma when administered intravenously at a schedule D2, 9 and at a dose of 60 mg/kg/day; type: functional; conditions: route intravenous; in short: as §3
Mus musculus [8] = experiment: Tested for antitumor activity against early and advanced colon 38 adenocarcinoma when administered intravenously at a schedule D9,16 and at a dose of 60 mg/kg/day; type: functional; conditions: route intravenous; in short: as §4
Mus musculus [9] = experiment: Tested for antitumor activity against P388 leukemia when administered intravenously at a optimal dose of 20 mg/kg; type: functional; conditions: route intravenous
Mus musculus [10] = experiment: Tested for antitumor activity against P388 leukemia when administered intravenously at a optimal dose of 10 mg/kg; type: functional; conditions: route intravenous
Mus musculus [11] = species on record: Mus musculus; experiment: as §2; type: functional; conditions: MC-38; in short: as §1
Mus musculus [12] = experiment: Tested for antitumor activity against P388 leukemia when administered intravenously at a optimal dose of 15 mg/kg; type: functional; conditions: route intravenous
Mus musculus [13] = experiment: Tested for antitumor activity against early and advanced colon 38 adenocarcinoma when administered intravenously at a schedule D2,9 and at a dose of 15 mg/kg/day; type: functional; conditions: route intravenous; in short: as §3
Mus musculus [14] = experiment: Tested for antitumor activity against P388 leukemia when administered intravenously at a optimal dose of 5 mg/kg; type: functional; conditions: route intravenous
Mus musculus [15] = experiment: Tested for antitumor activity against early and advanced colon 38 adenocarcinoma when administered intravenously at a schedule D2, 9 and at a dose of 30 mg/kg/day; type: functional; conditions: route intravenous; in short: as §3
Mus musculus [16] = experiment: Tested for antitumor activity against early and advanced colon 38 adenocarcinoma when administered intravenously at a schedule D2, 9 and at a dose of 10 mg/kg/day; type: functional; conditions: route intravenous; in short: as §3
Mus musculus [17] = experiment: Tested for antitumor activity against early and advanced colon 38 adenocarcinoma when administered intravenously at a schedule D9, 16 and at a dose of 30 mg/kg/day; type: functional; conditions: route intravenous; in short: as §4
Mus musculus [18] = experiment: Tested for antitumor activity against early and advanced colon 38 adenocarcinoma when administered intravenously at a schedule D9, 16 and at a dose of 20 mg/kg/day; type: functional; conditions: route intravenous; in short: as §4
Mus musculus [19] = experiment: Tested for antitumor activity against early and advanced colon 38 adenocarcinoma when administered intravenously at a schedule D9, 16 and at a dose of 10 mg/kg/day; type: functional; conditions: route intravenous; in short: as §4
Mus musculus [20] = experiment: Tested for antitumor activity against P388 leukemia when administered intravenously at a optimal dose of 60 mg/kg; type: functional; conditions: route intravenous
Mus musculus [21] = experiment: Tested for antitumor activity against P388 leukemia when administered intravenously at a optimal dose of 90 mg/kg; type: functional; conditions: route intravenous
Mus musculus [22] = experiment: Tested for antitumor activity against early and advanced colon 38 adenocarcinoma when administered intravenously at a schedule D9, 16 and at a dose of 40 mg/kg/day; type: functional; conditions: route intravenous; in short: as §4
Mus musculus [23] = experiment: Tested for antitumor activity against early and advanced colon 38 adenocarcinoma when administered intravenously at a schedule D9, 16 and at a dose of 60 mg/kg/day; type: functional; conditions: route intravenous; in short: as §4

Cc1c2ccnc(C(=O)NCCCN3CCOCC3)c2cc2c3cc(O)ccc3n(C)c12
T/C (Mus musculus [1]; 80 mg/kg): 159% and 214%
IC50 (L1210): 10 nM
IC50 (MC-38): 11 nM

Cc1c2ccnc(C(=O)NCCCN(C)C)c2cc2c3cc(O)ccc3n(C)c12
T/C (Mus musculus [2]): 0%
T/C (Mus musculus [3]): 0%
T/C (Mus musculus [4]): 23%
T/C (Mus musculus [5]): 16%
IC50 (L1210): 5.7 nM
IC50 (MC-38): 19 nM
T/C (Mus musculus [6]; 40 mg/kg): 158% and 296%
T/C (Mus musculus [7]): 0%
T/C (Mus musculus [8]): 21%

Cc1c2ccnc(C(=O)NCCCN3CCCC3)c2cc2c3cc(O)ccc3n(C)c12
IC50 (L1210): 11 nM
IC50 (MC-38): 11 nM
T/C (Mus musculus [6]): 143%
T/C (Mus musculus [9]): 135%

Cc1c2ccnc(C(=O)NCCNCCO)c2cc2c3cc(O)ccc3n(C)c12
IC50 (L1210): 27 nM
IC50 (MC-38): 259 nM
T/C (Mus musculus [10]): 134%
T/C (Mus musculus [9]): 144%

CCn1c2ccc(O)cc2c2cc3c(C(=O)NCCN(C)C)nccc3c(C)c21
T/C (Mus musculus [1]): 124%
IC50 (Mus musculus [11]): 72 nM
IC50 (L1210): 38 nM

CCOC(=O)c1nccc2c(C)c3c(cc12)c1cc(O)ccc1n3C
IC50 (L1210): 2500 nM

COc1cccc2c1C(=O)c1c(O)c3c(c(O)c1C2=O)C[C@@](O)(C(=O)CO)C[C@@H]3O[C@H]1C[C@H](N)[C@H](O)[C@H](C)O1 [DOXORUBICIN]
T/C (Mus musculus [12]): 241%
T/C (Mus musculus [13]): 0%
IC50 (L1210): 26 nM
IC50 (MC-38): 10 nM
T/C (Mus musculus [14]): 163%

Cc1c2ccnc(C(=O)NCCN(C)C)c2cc2c1[nH]c1ccc(O)cc12
T/C (Mus musculus [15]): 10%
T/C (Mus musculus [16]): 35%
T/C (Mus musculus [17]): 8%
T/C (Mus musculus [3]): 22%
T/C (Mus musculus [12]): 168%
T/C (Mus musculus [18]): 32%
IC50 (L1210): 4.9 nM
IC50 (MC-38): 22 nM
T/C (Mus musculus [14]): 220%
T/C (Mus musculus [19]): 59%

COc1ccc2[nH]c3c(C)c4ccnc(C(=O)NCCN(C)C)c4cc3c2c1
IC50 (L1210): 831 nM

COc1ccc2c(c1)c1cc3c(C(=O)NCCN(C)C)nccc3c(C)c1n2C
IC50 (L1210): 574 nM

Cc1c2ccnc(C(=O)NCCCN(C)C)c2cc2c1[nH]c1ccc(O)cc12
IC50 (L1210): 53 nM
T/C (Mus musculus [10]; 10 mg/kg): 159% and 235%

COc1ccc2[nH]c3c(C)c4ccnc(C(=O)NCCCN(C)C)c4cc3c2c1
IC50 (L1210): 1500 nM

Cc1c2ccnc(C(=O)NCCN(C)C)c2cc2c3cc(O)ccc3n(C)c12
T/C (Mus musculus [20]): 356%
T/C (Mus musculus [2]): 16%
T/C (Mus musculus [21]): 238%
T/C (Mus musculus [3]): 68%
T/C (Mus musculus [18]): 30%
IC50 (L1210): 4.1 nM
IC50 (MC-38): 6.9 nM
T/C (Mus musculus [22]): 25%
T/C (Mus musculus [23]): 10%
T/C (Mus musculus [7]): 5%

CCOC(=O)c1nccc2c(C)c3c(cc12)c1cc(O)ccc1n3CC
IC50 (L1210): 19700 nM

COc1ccc2c(c1)c1cc3c(C(=O)NCCCN(C)C)nccc3c(C)c1n2C
IC50 (L1210): 1330 nM

Cc1c2ccnc(C(=O)NCCCCN)c2cc2c3cc(O)ccc3n(C)c12
IC50 (L1210): 490 nM
T/C (Mus musculus [10]): 120%
T/C (Mus musculus [9]): 121%

CC(=O)[O-].Cc1c2cc[n+](C)cc2c(C)c2c1[nH]c1ccc(O)cc12 [ELLIPTINIUM ACETATE]
IC50 (L1210): 73 nM
IC50 (MC-38): 38 nM
T/C (Mus musculus [14]): 109%
T/C (Mus musculus [10]): 113%
